{"source": "ChEMBL document CHEMBL1141491", "about": "“Design, synthesis, and evaluation of novel ethambutol analogues” (2008)", "data": [{"test_system": "Mycobacterium tuberculosis", "assay": "Antituberculosis activity against Mycobacterium tuberculosis H37Rv by microbroth dilution method", "assay_type": "functional", "outline": "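M. tuberculosis H37Rv grown in Middlebrook 7H9 with 10% ADC to OD600 0.4–0.6, then diluted in 7H9 to OD600 0.01. This inoculum was added to 2-fold serial dilutions of compound and incubated 37 °C for 7 days. MIC90 was read visually as the concentration inhibiting 90% of growth.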", "units": {"MIC90": "µg/mL"}, "values": [{"smiles": "CC(C)(CO)NCCNC(C)(C)CO.Cl.Cl", "MIC90": 6.25}, {"smiles": "CC[C@@H](CO)NCCNC1(CO)CCCC1.Cl.Cl", "MIC90": 1.6}, {"smiles": "C=CC[C@@H](CO)NCCN[C@@H](CC)CO.Cl.Cl", "MIC90": 25}, {"smiles": "C=CC[C@@](C)(CO)NCCN[C@@H](CC)CO.Cl.Cl", "MIC90": 6.25}, {"smiles": "Cl.Cl.OCC1(NCCNC2(CO)CCCC2)CCCC1", "MIC90": 3.12}, {"smiles": "CC[C@@H](CO)NCCNC(CO)CO.Cl.Cl", "MIC90": 3.12}, {"smiles": "CC[C@@H](CO)NCCN[C@H](CO)c1ccccc1.Cl.Cl", "MIC90": 50}, {"smiles": "CC[C@@H](CO)NCCNC(C)(C)CO.Cl.Cl", "MIC90": 1.6}, {"smiles": "Br.Br.CC[C@@H](CO)NCCN[C@@H](CC)CO", "note": "[ETHAMBUTOL HYDROBROMIDE]", "MIC90": 0.8}, {"smiles": "CC[C@@H](CO)NCCN[C@@](C)(CC)CO", "MIC90": 3.12}]}]}
